From PubChem
Hits are enriched below; roughly 1.3% of the tested compounds scored in any of these assays.
LEDGF integ inh = blocks HIV-1 LEDGF/p75-dependent DNA integration. 370,000 compounds, 0.64% hits. TR-FRET IN-LEDGF/p75 DNA integration, Eu/Cy5. inhibition, % at 3.7 µM;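 active = inhibition above the screen-wide mean plus 3 SD, cut at about 13% in these data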;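 also: signal is the Cy5 over europium emission ratio at 671 and 618 nm; 0% = plate median of compound wells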
TDP2 absorb = TDP2 (human) inhibition, absorbance primary screen; O95551; recombinant TDP2, T5PNP hydrolysis, p-nitrophenol absorbance 415 nm; inhibition, % at 12.8 µM; 370,000 compounds, 0.34% hits;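 active = inhibition above the mean of all tested compounds plus 3 SD, set per campaign, cut at about 25% in these data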;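 also: 0% = DMSO with enzyme and 100% = buffer with substrate but no TDP2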
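System – recombinant human TDP2 · Amount – 120 nM TDP2 per well · Buffer or medium – Mg2+-containing Tris-HCl buffer, pH 7.5 · Reagent – T5PNP substrate, 5 mM · Dosing – 12.8 µM single point, 1% DMSO · Incubation – 2 h at 37 °C · Measured by – epi absorbance · Read-out basis – percent inhibition · Benchmarks – high control without enzyme, low control DMSO plus TDP2 · Repeats – singlicate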
NSD2 inh = blocks human histone methyltransferase NSD2. NSD2 peptide methylation, AlphaScreen, 120 min. inhibition, % at 12.5 µM. 310,000 compounds, 0.54% hits; in the data active = inhibition above about 50%
Target sequence (O96028 whole entry, looked up): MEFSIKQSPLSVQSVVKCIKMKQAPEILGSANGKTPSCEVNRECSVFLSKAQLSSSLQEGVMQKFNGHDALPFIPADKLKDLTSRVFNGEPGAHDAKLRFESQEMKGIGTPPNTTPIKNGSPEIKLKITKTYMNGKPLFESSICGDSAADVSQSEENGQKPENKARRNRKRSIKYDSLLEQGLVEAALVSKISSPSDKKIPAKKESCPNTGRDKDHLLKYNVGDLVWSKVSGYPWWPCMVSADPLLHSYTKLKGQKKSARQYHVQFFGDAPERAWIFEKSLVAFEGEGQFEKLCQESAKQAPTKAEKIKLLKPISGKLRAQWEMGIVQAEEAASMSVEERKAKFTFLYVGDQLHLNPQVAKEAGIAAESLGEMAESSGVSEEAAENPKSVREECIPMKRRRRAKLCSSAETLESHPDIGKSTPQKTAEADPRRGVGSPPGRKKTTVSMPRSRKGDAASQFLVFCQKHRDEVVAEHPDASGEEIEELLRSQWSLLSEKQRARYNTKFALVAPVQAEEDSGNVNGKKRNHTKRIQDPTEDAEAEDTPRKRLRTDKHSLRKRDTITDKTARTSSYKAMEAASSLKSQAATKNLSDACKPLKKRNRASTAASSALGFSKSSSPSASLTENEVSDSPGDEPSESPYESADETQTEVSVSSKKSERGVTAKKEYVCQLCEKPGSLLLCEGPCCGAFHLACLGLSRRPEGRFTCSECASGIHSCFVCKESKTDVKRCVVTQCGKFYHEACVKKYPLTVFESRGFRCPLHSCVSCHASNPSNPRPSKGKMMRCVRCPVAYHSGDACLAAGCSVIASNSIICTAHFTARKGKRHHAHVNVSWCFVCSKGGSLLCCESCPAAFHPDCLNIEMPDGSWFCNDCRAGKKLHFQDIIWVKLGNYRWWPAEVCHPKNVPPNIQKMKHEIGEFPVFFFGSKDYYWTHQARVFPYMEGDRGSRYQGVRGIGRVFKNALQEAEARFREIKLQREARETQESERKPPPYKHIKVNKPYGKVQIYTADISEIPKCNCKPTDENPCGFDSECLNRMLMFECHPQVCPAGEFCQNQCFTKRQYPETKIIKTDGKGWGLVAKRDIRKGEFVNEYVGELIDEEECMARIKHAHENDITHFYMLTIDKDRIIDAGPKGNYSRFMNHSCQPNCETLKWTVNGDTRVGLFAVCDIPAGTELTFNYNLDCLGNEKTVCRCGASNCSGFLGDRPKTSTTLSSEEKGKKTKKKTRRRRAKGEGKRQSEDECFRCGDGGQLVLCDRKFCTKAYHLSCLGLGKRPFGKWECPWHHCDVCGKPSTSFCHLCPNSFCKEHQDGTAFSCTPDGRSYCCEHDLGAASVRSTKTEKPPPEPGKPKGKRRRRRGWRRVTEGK
UCH37 DUB inh = blocks the human deubiquitinase UCH37; purified proteasome/UCH37, Ub-AMC cleavage fluorescence; AID 588478; 330,000 compounds, 0.33% hits; inhibition, % (concentration not given with the values);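 active = mean inhibition over replicate wells above about 20%, limit read from the data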;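 also: 0% = compound-free wells with enzyme and 100% = wells lacking proteasome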
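assay system = human UCH37 enzyme supplied as purified proteasome complex | amount = proteasome at 0.15 nM in the dispensed enzyme solution | schedule = 30 min compound-proteasome preincubation then 25 min substrate reaction, room temperature | measured by = fluorescence, ex 355 nm, em 460 nm | benchmarks = no-proteasome wells (full inhibition) and compound-free wells (no inhibition)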
Casp6 inh = blocks human caspase-6 cleavage activity; purified caspase-6, Z-VEID-R110 cleavage fluorescence; inhibition, % at 12.5 µM; 350,000 compounds, 0.53% hits;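 active = mean inhibition across replicates at least about 35%, with every replicate also reaching that limit, limit read from the data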;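 also: 0% = median of neutral control wells and 100% = no fluorescence left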
IN multimer act = counter-screen for LEDGF/p75 integration inhibitors: HIV-1 integrase multimerization activators; TR-FRET HIV-1 integrase multimerization, biochemical; 2,000 compounds, 17% hits; activation, % at 7.7 µM; shares compounds with LEDGF integ inh; AID 1053131; in the data active = activation above about 8.9%
TR-FRET interf = counter-screen for LEDGF/p75 integration inhibitors: TR-FRET optical interference. TR-FRET optical interference counterscreen, HIV-1 IN multimerization. shares compounds with LEDGF integ inh. inhibition, % at 7.7 µM. 2,000 tested, under 10 active;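 active = inhibition above the mean over all tested compounds plus 3 SD, which no compound reached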;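 also: 0% = integrase with antibodies and DMSO and 100% = antibodies without integrase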
LEDGF integ conf = confirmation of HIV-1 LEDGF/p75-dependent integration inhibitors; shares compounds with LEDGF integ inh; TR-FRET LEDGF/p75-dependent HIV-1 integration, biochemical; inhibition, % at 3.7 µM; 2,000 compounds, 36% hits; in the data active = inhibition above about 14%
* = called active by the depositor; . = no result shown.

SMILES	LEDGF integ inh	TDP2 absorb	NSD2 inh	UCH37 DUB inh	Casp6 inh	IN multimer act	TR-FRET interf	LEDGF integ conf
O=C(O)CN1C(=O)/C(=C/c2ccsc2)SC1=S	2	15	2	12	3	.	.	.
O=C1CC(NS(=O)(=O)c2ccc3ccccc3c2)CN1c1ccccc1 (configuration not stated)	56*	15	0	1	-3	4	-21	4
O=[N+]([O-])c1ccccc1C=NNC1=NCCN1	.	.	.	6	.	.	.	.
COC1=C(NCc2ccc3c(c2)OCO3)C(=O)C(OC)=C(NCc2ccc3c(c2)OCO3)C1=O	13*	5	1	.	1	-1	4	1
CCOc1cc(/C=C2\C(=O)N(CCc3ccc(OC)c(OC)c3)C(C)=C2C(=O)OC)ccc1O	2	12	12	7	.	.	.	.
C[C@@H]1C=C(C(=O)NCc2ccccc2)O[C@H](OCc2ccc(CO)cc2)C1	16*	23	.	4	0	0	2	1
O=C(O)c1cccc(NC(=S)NN=Cc2ccccn2)c1	.	.	.	7	.	.	.	.
CC(=O)NN=Cc1cccc(OC/C=C/c2ccccc2)c1	.	.	.	-1	.	.	.	.
COc1ccc2c(c1)[nH]c1c(=O)n(N=Cc3ccc(OC)c(COc4ccccn4)c3)cnc12	.	.	.	6	.	.	.	.
Nc1scc2c(C(=O)N/N=C/c3ccc(Cl)cc3)nn(-c3ccccc3)c(=O)c12	13*	24	73*	.	.	4	-15	11
Cc1cccc(C(=O)NC(=S)Nc2ccc(N3CCOCC3)cc2)c1	20*	9	1	2	-1	5	-23	-7
O=C1c2ccccc2C(=O)N1/N=C/c1ccc(O)c(O)c1	30*	10	11	.	.	23*	-81	59*
CCCCn1c(NC(=O)c2ccccc2)nc2ccccc21	26*	-25	-1	3	.	-1	7	25*
O=C(NCCc1cccs1)C1CC(c2ccccc2F)=NO1 (configuration not stated)	12	10	.	-3	.	.	.	.
Cc1nn(-c2ccccc2)c(N2CCCC2)c1C=NNC(=O)c1cc(-c2ccccc2)nc2ccccc12	.	.	.	4	.	.	.	.
Cc1ccoc1C(=O)NCCNC(=O)c1occc1C	2	-1	-2	0	3	.	.	.
Cc1cc(NS(=O)(=O)c2ccc(NC(=S)NC(=O)c3cccnc3)cc2)no1	26*	-6	-9	3	2	2	-8	-1
Cc1ccc(CNc2ccc(O)cc2)cc1	20*	21	.	-8	.	11*	-56	31*
COc1cc(C=NNc2nc3ccccc3[nH]2)cc(OC)c1O	.	.	.	-4	.	.	.	.
O=C1CC(=O)N(Cc2ccco2)C(=O)N1	89*	16	.	6	.	18*	-90	87*
CCCCNC(=O)c1ccc2c(c1)N(CC)C(=O)c1ccccc1S2(=O)=O	-4	-4	.	3	2	.	.	.
N#CC1=C(N)n2c(s/c(=C\c3ccco3)c2=O)=C(C#N)C1c1ccco1 (configuration not stated)	38*	-4	.	.	.	18*	-91	66*
COc1cccc2cc(C(=O)NCc3ccc(Cl)cc3)c(=O)oc12	3	2	3	-11	1	.	.	.
